Test results as given in article PMC12489099 (Nature Communications, 2025).

Tests used:
Assay type in all cases: biochemical
[1] = target: Tau441-ΔK280 (Homo sapiens, UniProt P10636, DEL597-597); assay: ThT fluorescence assay of Tau-ΔK280 fibrillization; settings: both 5/1 and 1/1 ratios
How it was run: (§1)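 Lyophilized full-length Tau441 (wild-type or ΔK280) was diluted to 40 µM stock in 25 mM NaPi, 25 mM NaCl, 2.5 mM EDTA, pH 6.8, and used at 10 µM final with 25 µM ThT. Aggregation was started with 0.0625 µM heparin. Water-dissolved test compound was added at 50, 10 or 1 µM. Fluorescence was followed over time. Curves were fitted to a Boltzmann sigmoid and scaled to maximal control fluorescence; Wt-Tau relative F was taken at 30 h.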

[2] = target: Wt-Tau441 (Homo sapiens, UniProt P10636); assay: ThT fluorescence assay of Wt-Tau fibrillization
How it was run: as §1

[3] = target: Aβ1-42 (Homo sapiens, UniProt P05067); assay: ThT fluorescence assay of Aβ1-42 fibrillization; settings: compound/Aβ1-42 ratio 1/1
Aβ1-42, sequence (P05067 672-713): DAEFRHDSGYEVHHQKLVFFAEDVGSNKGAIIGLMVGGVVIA

Row | inhibition of the aggregation of Tau-ΔK280 (in words) [1] | decrease of F versus Wt-Tau control ([2]; compound/Wt-Tau ratio 0.1/1) | t1/2, change versus Wt-Tau control ([2]; compound/Wt-Tau ratio 1/1, N.A. = no aggregation) | inhibition of the aggregation of Wt-Tau (in words) ([2]; compound/Wt-Tau ratio 5/1, ThT) | F, change versus Aβ1-42 control [3] | Compound
1 | complete inhibition | 50% | +55% | complete inhibition | – | CN(C)c1ccc2nc3ccc(=[N+](C)C)cc-3sc2c1 [MB, methylthioninium chloride]
2 | – | – | – | – | -78% | Oc1ccc(/C=C/c2cc(O)cc(O)c2)cc1 [Resveratrol]
